# Reference: ChEMBL document CHEMBL2424622, “Development of amino-pyrimidine inhibitors of c-Jun N-terminal kinase (JNK): kinase profiling guided optimization of a 1,2,3-benzotriazole lead” (Bioorg Med Chem Lett, 2013)
# Assays:
# [1] = Clearance in human liver microsomes; assay type: ADME, Microsome; conditions: read-out: CLH
# Method in brief: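 Intrinsic clearance was measured in vitro in human liver microsomes and expressed per mg microsomal protein.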
# [2] = target: T1, Mitogen-activated protein kinase 9 (Homo sapiens, UniProt P45984); experiment: Ratio of IC50 for human JNK2 in presence of human serum to IC50 for human JNK2 in absence of human serum
# Target sequence in this assay (P45984 whole entry, looked up): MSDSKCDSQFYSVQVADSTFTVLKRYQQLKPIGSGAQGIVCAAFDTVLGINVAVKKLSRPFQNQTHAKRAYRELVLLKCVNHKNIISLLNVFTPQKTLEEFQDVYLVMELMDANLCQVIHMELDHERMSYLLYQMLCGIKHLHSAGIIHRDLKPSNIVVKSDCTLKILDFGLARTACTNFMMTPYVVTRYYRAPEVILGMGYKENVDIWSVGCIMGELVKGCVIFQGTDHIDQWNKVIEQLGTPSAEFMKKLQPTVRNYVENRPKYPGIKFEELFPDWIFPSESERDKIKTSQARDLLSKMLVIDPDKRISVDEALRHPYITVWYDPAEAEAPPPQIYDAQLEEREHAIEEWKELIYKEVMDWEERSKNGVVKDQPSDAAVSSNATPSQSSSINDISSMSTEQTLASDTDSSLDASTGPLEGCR
# [3] = target: c-Jun N-terminal kinase, JNK (Homo sapiens, UniProt P45983+P53779+P45984); experiment: Inhibition of JNK in human SW1353 cells assessed as inhibition of TNFalpha-induced c-Jun phosphorylation incubated for 30 mins prior to TNFalpha induction measured after 20 mins; assay type: cell-based
# Method in brief: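 SW1353 cells were stimulated with TNFa, and the read-out was inhibition of phosphorylation of the downstream substrate c-Jun. Values are the mean of at least three experiments.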
# [4] = target: Mitogen-activated protein kinase 8 (Homo sapiens, UniProt P45983)
# [5] = target: T1, Mitogen-activated protein kinase 9
# Target sequence in this assay (P45984 whole entry): as the sequence (P45984 whole entry, looked up) above
# Cytochrome P450 2C9 = Cytochrome P450 2C9 (Homo sapiens, UniProt P11712); experiment: Inhibition of CYP2C9 (unknown origin); assay type: ADME
# HCT-116 = experiment: Cytotoxicity against human HCT116 cells assessed as cell viability by WST-1 reduction assay; assay type: cell-based
# Method in brief: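 Cytotoxicity was measured in an HCT-116 cell proliferation assay as reduction of WST-1 reagent. Values are the mean of at least three experiments.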
# [6] = target: Cyclin-dependent kinase 2/cyclin E1 (Homo sapiens, UniProt P24941); experiment: Inhibition of human recombinant CDK2/GST-tagged cyclin E expressed in baculovirus infected insect cells assessed as inhibition of 6XHis-tagged retinoblastoma protein (386 to 928) phosphorylation after 30 mins by scintillation counting analysis in presence of [gamma-33P]-ATP
# Method in brief: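 CDK2 activity was measured as phosphorylation of a 6-histidine-tagged truncated retinoblastoma protein (amino acids 386–928) using [γ-33P]ATP.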
# Homo sapiens = organism: Homo sapiens; experiment: Selectivity ratio of IC50 for human JNK2 to IC50 for human JNK1
# Method in brief: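 JNK1 and JNK2 activities were each measured as phosphorylation of GST-ATF2 (19–96) with [γ-33P]ATP, and IC50s were determined for each enzyme. The ratio is JNK2 IC50 over JNK1 IC50. IC50s are the mean of at least three experiments.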
# [7] = target: Cyclin-dependent kinase 4/cyclin D1 (Homo sapiens, UniProt P11802); experiment: Inhibition of human recombinant human GST-tagged CDK4/cyclin D1 expressed in baculovirus infected insect cells assessed as inhibition of 6XHis-tagged retinoblastoma protein (386 to 928) phosphorylation after 30 mins by scintillation counting analysis in presence of [gamma-33P]-ATP
# [8] = target: Mitogen-activated protein kinase 10 (Homo sapiens, UniProt P53779); experiment: Inhibition of human JNK3 assessed as inhibition of GST-tagged ATF2 (19 to 96) phosphorylation incubated for 10 mins prior to substrate addition measured after 30 mins by scintillation counting analysis in presence of [gamma-33P]-ATP
# [9] = target: Cyclin-dependent kinase 1/cyclin B1 (Homo sapiens, UniProt P06493); experiment: Inhibition of human recombinant human CDK1/GST-tagged cyclin B expressed in baculovirus infected insect cells assessed as inhibition of 6XHis-tagged retinoblastoma protein (386 to 928) phosphorylation after 30 mins by scintillation counting analysis in presence of [gamma-33P]-ATP
# MAP kinase p38 = MAP kinase p38 (Homo sapiens, UniProt O15264+Q15759+Q16539+P53778); experiment: Inhibition of p38 (unknown origin); assay type: protein assay
# Chain of Mitogen-activated protein kinase 8 (P45983 whole entry): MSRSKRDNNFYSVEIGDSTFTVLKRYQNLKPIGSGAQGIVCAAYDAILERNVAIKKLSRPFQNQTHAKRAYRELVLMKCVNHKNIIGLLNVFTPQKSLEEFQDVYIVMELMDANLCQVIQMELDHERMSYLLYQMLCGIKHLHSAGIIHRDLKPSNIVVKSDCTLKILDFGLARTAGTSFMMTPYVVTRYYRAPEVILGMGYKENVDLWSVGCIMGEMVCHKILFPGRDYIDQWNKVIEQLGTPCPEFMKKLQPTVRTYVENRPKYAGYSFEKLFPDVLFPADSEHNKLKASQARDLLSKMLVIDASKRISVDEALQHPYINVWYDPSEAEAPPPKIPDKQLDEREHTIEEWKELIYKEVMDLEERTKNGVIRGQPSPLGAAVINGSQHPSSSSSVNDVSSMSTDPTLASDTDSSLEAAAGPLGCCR
# Chain of Cyclin-dependent kinase 1/cyclin B1 (P06493 whole entry): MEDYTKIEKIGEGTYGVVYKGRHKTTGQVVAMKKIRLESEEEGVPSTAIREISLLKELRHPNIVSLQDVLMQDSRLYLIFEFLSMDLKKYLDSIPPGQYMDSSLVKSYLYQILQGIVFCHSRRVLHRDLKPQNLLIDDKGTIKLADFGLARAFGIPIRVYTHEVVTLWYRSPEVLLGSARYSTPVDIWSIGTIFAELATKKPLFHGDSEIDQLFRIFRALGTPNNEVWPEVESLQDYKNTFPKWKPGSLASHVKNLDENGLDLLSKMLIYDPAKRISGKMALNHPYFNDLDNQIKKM
# Chain of Cyclin-dependent kinase 1/cyclin B1 (P14635 whole entry, further chain): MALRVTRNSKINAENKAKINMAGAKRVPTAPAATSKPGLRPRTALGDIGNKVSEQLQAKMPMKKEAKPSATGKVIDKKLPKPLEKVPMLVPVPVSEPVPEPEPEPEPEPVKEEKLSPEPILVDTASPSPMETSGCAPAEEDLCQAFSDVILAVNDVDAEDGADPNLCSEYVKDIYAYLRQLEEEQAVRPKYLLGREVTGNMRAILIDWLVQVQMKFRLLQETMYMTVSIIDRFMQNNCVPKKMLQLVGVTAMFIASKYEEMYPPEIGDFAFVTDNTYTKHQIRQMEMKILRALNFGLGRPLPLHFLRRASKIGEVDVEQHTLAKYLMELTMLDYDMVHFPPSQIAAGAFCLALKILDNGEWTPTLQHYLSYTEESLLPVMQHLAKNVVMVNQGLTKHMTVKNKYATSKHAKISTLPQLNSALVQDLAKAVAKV
# Chain of Mitogen-activated protein kinase 10 (P53779 whole entry): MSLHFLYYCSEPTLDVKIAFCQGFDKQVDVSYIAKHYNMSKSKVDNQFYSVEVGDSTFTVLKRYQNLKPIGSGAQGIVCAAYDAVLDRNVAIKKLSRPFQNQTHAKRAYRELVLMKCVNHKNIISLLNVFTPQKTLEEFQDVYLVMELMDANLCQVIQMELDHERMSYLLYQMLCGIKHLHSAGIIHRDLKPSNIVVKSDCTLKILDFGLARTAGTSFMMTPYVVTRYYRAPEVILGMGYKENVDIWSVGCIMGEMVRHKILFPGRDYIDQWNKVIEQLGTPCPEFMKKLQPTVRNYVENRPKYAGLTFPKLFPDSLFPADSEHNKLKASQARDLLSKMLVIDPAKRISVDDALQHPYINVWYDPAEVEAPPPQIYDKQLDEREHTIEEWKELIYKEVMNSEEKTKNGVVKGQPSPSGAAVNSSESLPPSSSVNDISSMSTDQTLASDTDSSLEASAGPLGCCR
# Chain of Cytochrome P450 2C9 (P11712 whole entry): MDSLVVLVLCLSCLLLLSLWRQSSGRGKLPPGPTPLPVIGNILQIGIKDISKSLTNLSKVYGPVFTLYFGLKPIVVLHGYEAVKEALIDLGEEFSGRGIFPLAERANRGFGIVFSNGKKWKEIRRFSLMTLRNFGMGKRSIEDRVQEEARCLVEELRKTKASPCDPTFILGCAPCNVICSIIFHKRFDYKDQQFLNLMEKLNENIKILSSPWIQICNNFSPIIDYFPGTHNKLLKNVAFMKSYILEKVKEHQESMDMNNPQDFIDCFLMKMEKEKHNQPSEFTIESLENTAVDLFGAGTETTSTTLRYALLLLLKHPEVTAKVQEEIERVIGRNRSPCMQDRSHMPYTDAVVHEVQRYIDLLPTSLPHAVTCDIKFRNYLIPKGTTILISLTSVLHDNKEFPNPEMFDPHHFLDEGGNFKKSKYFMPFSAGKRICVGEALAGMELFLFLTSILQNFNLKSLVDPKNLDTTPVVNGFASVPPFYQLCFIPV
# Chain of Cyclin-dependent kinase 4/cyclin D1 (P11802 whole entry): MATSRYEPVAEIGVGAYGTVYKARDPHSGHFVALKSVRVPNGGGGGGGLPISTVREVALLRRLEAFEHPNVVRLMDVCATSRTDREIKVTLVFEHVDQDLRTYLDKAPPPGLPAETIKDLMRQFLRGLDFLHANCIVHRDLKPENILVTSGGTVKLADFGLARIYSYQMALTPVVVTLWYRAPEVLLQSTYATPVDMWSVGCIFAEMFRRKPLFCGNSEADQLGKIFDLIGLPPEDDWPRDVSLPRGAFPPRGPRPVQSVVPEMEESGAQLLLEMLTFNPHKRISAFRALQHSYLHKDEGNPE
# Chain of Cyclin-dependent kinase 4/cyclin D1 (P24385 whole entry, further chain): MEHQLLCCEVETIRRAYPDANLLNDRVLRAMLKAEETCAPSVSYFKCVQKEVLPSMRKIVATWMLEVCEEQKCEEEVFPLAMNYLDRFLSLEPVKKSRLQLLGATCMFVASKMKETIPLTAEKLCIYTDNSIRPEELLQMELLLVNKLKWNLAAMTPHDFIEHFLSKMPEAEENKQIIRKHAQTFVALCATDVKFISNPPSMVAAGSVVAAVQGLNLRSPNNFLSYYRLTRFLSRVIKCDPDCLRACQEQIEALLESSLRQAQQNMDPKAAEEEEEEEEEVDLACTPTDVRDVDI
Compound,microsomal CLint [1],Ratio IC50 [2],IC50 [3],IC50 [4],IC50 [5],IC50 (Cytochrome P450 2C9),IC50 [6],Ratio IC50 (Homo sapiens),IC50 [7],IC50 [8],IC50 [9],IC50 (MAP kinase p38),IC50 (HCT-116)
CS(=O)(=O)NCCCOc1cccc2c1cnn2-c1ccnc(N[C@H]2CC[C@H](O)CC2)n1,,17,1100 nM,56 nM,246 nM,,,,,,,,
CC(=O)N[C@H]1CC[C@H](Nc2nccc(-n3nnc4ccccc43)n2)CC1,,,1500 nM,39 nM,230 nM,39 nM,570 nM,4,,,,,16000 nM
COc1cccc2c1cnn2-c1ccnc(N[C@H]2CC[C@H](O)CC2)n1,,37,3100 nM,,,,,,,,,,
O[C@H]1CC[C@H](Nc2nccc(N3CCc4ccccc43)n2)CC1,,,,770 nM,2900 nM,,,,,,,,
CS(=O)(=O)CCCOc1cccc2c1ccn2-c1ccnc(N[C@H]2CC[C@H](C(=O)N3CCC(F)(F)CC3)CC2)n1,283 µL/min/mg,4.2,1400 nM,16 nM,51 nM,,,,,,,,
O[C@H]1CC[C@H](Nc2nccc(-c3c[nH]c4ccccc34)n2)CC1,,,8200 nM,140 nM,720 nM,,,,,,,,
O[C@H]1CC[C@H](Nc2nccc(-c3nnc4ccccn34)n2)CC1,,,12000 nM,570 nM,1200 nM,,,,,,,,
OCC(O)COc1cccc2c1cnn2-c1ccnc(N[C@H]2CC[C@H](O)CC2)n1 (stereo partly specified),,5.7,2000 nM,34 nM,194 nM,,,,,,,,
CN(C)S(=O)(=O)N[C@H]1CC[C@H](Nc2nccc(-n3nnc4ccccc43)n2)CC1,,,4900 nM,19 nM,76 nM,,1700 nM,4,,,,,22000 nM
CS(=O)(=O)CCOc1cccc2c1cnn2-c1ccnc(N[C@H]2CC[C@H](O)CC2)n1,,4,980 nM,33 nM,151 nM,,,,,,,,
c1ccc2c(c1)nnn2-c1ccnc(NC2CCCCC2)n1,,,,100 nM,390 nM,,2700 nM,4,,,,,
CS(=O)(=O)N[C@H]1CC[C@H](Nc2nccc(-n3nnc4ccccc43)n2)CC1,,,1300 nM,24 nM,97 nM,,300 nM,4,910 nM,114 nM,1520 nM,> 10000 nM,2300 nM
O=C([C@H]1CC[C@H](Nc2nccc(-n3nnc4ccccc43)n2)CC1)N1CCCC1,,,3300 nM,120 nM,400 nM,,> 6200 nM,4,,,,,> 30000 nM
OCCCOc1cccc2c1cnn2-c1ccnc(N[C@H]2CC[C@H](O)CC2)n1,,28,960 nM,24 nM,139 nM,,,,,,,,

# The next lines start with results.
microsomal CLint [1],Ratio IC50 [2],IC50 [3],IC50 [4],IC50 [5],IC50 (Cytochrome P450 2C9),IC50 [6],Ratio IC50 (Homo sapiens),IC50 [7],IC50 [8],IC50 [9],IC50 (MAP kinase p38),Compound,IC50 (HCT-116)
141 µL/min/mg,2.9,1400 nM,4.7 nM,28 nM,,,,,,,,COC1CCN(C(=O)[C@H]2CC[C@H](Nc3nccc(-n4ccc5c(OCCCS(C)(=O)=O)cccc54)n3)CC2)CC1,
609 µL/min/mg,4.6,580 nM,14 nM,57 nM,,,,,,,,CCN(CC)C(=O)[C@H]1CC[C@H](Nc2nccc(-n3ccc4c(OCCCS(C)(=O)=O)cccc43)n2)CC1,
,147,> 30000 nM,12 nM,79 nM,,,,,,,,CCCOc1cccc2c1cnn2-c1ccnc(N[C@H]2CC[C@H](O)CC2)n1,
19 µL/min/mg,2.6,1100 nM,9.7 nM,47 nM,,,,,,,,CS(=O)(=O)CCCOc1cccc2c1ccn2-c1ccnc(N[C@H]2CC[C@H](C(=O)N3CC[C@@H](O)C3)CC2)n1,
,18,240 nM,4 nM,21 nM,,,,,,,,CC(C)(O)[C@H]1CC[C@H](Nc2nccc(-n3ncc4c(OCCCS(C)(=O)=O)cccc43)n2)CC1,
,6.3,350 nM,4 nM,27 nM,,,,,,,,CC(C)(O)[C@H]1CC[C@H](Nc2nccc(-n3ccc4c(OCCCS(C)(=O)=O)cccc43)n2)CC1,
175 µL/min/mg,2.5,590 nM,14 nM,64 nM,,,,,,,,CS(=O)(=O)CCCOc1cccc2c1ccn2-c1ccnc(N[C@H]2CC[C@H](C(=O)N3CC[C@@H](F)C3)CC2)n1,
